In ChEMBL document CHEMBL1795276, “Synthesis and biological testing of novel pyridoisothiazolones as histone acetyltransferase inhibitors” (Bioorg Med Chem, 2011):
Active and inactive are the calls of the source. The rule behind the calls is not given here.

Tests used:
[1] = target: T1, Histone acetyltransferase KAT2B (Homo sapiens, UniProt Q92831); test: Inhibition of histone acetylase activity of human recombinant PCAF expressed in Escherichia coli using biotinylated oligopeptide sequences from histone H3 (1-21) substrate by In-vitro time-resolved fluorescence immunosorbent acetyltransferase assay
Method in brief: (§1)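 His-tagged human PCAF from E. coli (IPTG induction at 18 °C overnight), purified on Ni-NTA and stored at pH 6.0. Enzyme was preincubated with inhibitor in DMSO for 10 min at 30 °C in HAT buffer pH 7.5 (0.1% BSA, 0.8% Triton X-100, 100 mM HEPES). Reaction on 20 pmol/well biotinylated H3 1–21 bound to a streptavidin plate, with 100 µM acetyl-CoA final, 1 h at 30 °C. Detection with anti-acetylhistone H3 antibody, then Eu-labelled secondary antibody; time-resolved fluorescence at 340/615 nm. IC50 from RFU plotted against log concentration.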
Target sequence in this assay (Q92831 whole entry): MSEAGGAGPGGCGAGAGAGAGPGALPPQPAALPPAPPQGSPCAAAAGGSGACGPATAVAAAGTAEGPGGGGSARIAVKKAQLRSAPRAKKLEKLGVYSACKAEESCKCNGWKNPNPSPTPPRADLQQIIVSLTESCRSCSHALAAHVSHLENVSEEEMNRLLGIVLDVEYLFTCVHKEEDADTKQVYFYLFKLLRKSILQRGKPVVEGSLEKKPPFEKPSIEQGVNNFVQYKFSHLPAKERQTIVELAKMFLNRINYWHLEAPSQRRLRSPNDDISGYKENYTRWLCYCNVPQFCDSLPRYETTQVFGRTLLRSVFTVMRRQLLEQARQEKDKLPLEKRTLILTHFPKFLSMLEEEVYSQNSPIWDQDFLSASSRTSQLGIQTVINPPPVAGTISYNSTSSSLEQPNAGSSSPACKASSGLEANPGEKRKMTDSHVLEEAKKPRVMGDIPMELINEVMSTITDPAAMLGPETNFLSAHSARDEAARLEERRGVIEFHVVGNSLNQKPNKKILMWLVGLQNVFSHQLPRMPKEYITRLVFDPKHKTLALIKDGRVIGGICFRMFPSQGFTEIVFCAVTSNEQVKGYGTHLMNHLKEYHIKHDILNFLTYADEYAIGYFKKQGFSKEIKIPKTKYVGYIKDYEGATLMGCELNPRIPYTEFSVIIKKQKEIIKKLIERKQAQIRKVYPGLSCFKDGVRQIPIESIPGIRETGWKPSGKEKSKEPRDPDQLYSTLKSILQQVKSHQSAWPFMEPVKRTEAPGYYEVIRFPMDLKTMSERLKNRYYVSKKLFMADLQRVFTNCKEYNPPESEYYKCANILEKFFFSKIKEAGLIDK

[2] = target: T1, Histone acetyltransferase KAT2B; test: Inhibition of histone acetylase activity of human recombinant PCAF expressed in Escherichia coli using biotinylated oligopeptide sequences from histone H4 (2-24) substrate by In-vitro time-resolved fluorescence immunosorbent acetyltransferase assay
Method in brief: (§2)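 E. coli-expressed His-tagged human PCAF, Ni-NTA purified. Preincubated 10 min at 30 °C with inhibitor (DMSO solution) in HEPES 100 mM pH 7.5 with 0.1% BSA and 0.8% Triton X-100. Substrate was 20 pmol/well biotinylated H4 2–24 on streptavidin wells; 100 µM acetyl-CoA final; incubation steps 1 h at 30 °C. Acetylation read with anti-acetyl-lysine primary antibody and Eu-labelled anti-rabbit secondary, by time-resolved fluorescence at 340/615 nm; IC50 from RFU versus log concentration.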
Target sequence in this assay (Q92831 whole entry): as above

[3] = target: T1, Histone acetyltransferase KAT2B; test: Inhibition of histone acetylase activity of human recombinant PCAF expressed in Escherichia coli using biotinylated oligopeptide sequences from histone H3 (1-21) substrate in presence of 1 mmol/L DTT by In-vitro time-resolved fluorescence immunosorbent acetyltransferase assay
Target sequence in this assay (Q92831 whole entry, looked up): as the sequence (Q92831 whole entry) above

[4] = system: SK-N-SH; test: Growth inhibition of human SK-N-SH cells by CellTiter-96 Aqueous Non-radioactive cell proliferation assay; format: functional
Method in brief: (§3)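 SK-N-SH neuroblastoma cells were grown in low-glucose DMEM with 10% FBS, 2 mM L-glutamine and 1% penicillin-streptomycin, and seeded at 5000/well. Compound or DMSO vehicle was added after 24 h, in triplicate.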

[5] = system: MCF7; test: Growth inhibition of human MCF7 cells by CellTiter-96 Aqueous Non-radioactive cell proliferation assay; format: functional
Method in brief: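 MCF-7 cells were grown in RPMI-1640 with 10% FBS, 2 mM L-glutamine and penicillin-streptomycin, and seeded at 5000/well. Compounds or DMSO were added after 24 h; three replicates per concentration.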

[6] = system: HCT-116; test: Growth inhibition of human HCT116 cells at 25 uM by CellTiter-96 Aqueous Non-radioactive cell proliferation assay; format: functional; details: read-out: GI
Method in brief: (§4)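 HCT116 cells were grown in high-glucose DMEM with 10% FBS, 2 mM L-glutamine, 1% non-essential amino acids and penicillin-streptomycin, and seeded at 4000/well. After 24 h, compound or DMSO vehicle was added; triplicates per concentration.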

[7] = system: SK-N-SH; test: Growth inhibition of human SK-N-SH cells at 20 uM by CellTiter-96 Aqueous Non-radioactive cell proliferation assay; format: functional; details: read-out: GI; method in brief: as §3
[8] = target: T1, Histone acetyltransferase KAT2B; test: Inhibition of histone acetylase activity of human recombinant PCAF expressed in Escherichia coli at 50 uM using biotinylated oligopeptide sequences from histone H4 (2-24) substrate by In-vitro time-resolved fluorescence immunosorbent acetyltransferase assay; method in brief: as §2
Target sequence in this assay (Q92831 whole entry, looked up): as the sequence (Q92831 whole entry) above

[9] = system: HCT-116; test: Growth inhibition of human HCT116 cells at 20 uM by CellTiter-96 Aqueous Non-radioactive cell proliferation assay; format: functional; details: read-out: GI; method in brief: as §4
[10] = target: T1, Histone acetyltransferase KAT2B; test: Inhibition of histone acetylase activity of human recombinant PCAF expressed in Escherichia coli at 25 uM using biotinylated oligopeptide sequences from histone H3 (1-21) substrate by In-vitro time-resolved fluorescence immunosorbent acetyltransferase assay; method in brief: as §1
Target sequence in this assay (Q92831 whole entry, looked up): as the sequence (Q92831 whole entry) above

[11] = system: SK-N-SH; test: Growth inhibition of human SK-N-SH cells at 25 uM by CellTiter-96 Aqueous Non-radioactive cell proliferation assay; format: functional; details: read-out: GI; method in brief: as §3
[12] = system: SK-N-SH; test: Growth inhibition of human SK-N-SH cells at 10 uM by CellTiter-96 Aqueous Non-radioactive cell proliferation assay; format: functional; details: read-out: GI; method in brief: as §3
[13] = system: HCT-116; test: Growth inhibition of human HCT116 cells by CellTiter-96 Aqueous Non-radioactive cell proliferation assay; format: functional; method in brief: as §4
[14] = target: T1, Histone acetyltransferase KAT2B; test: Inhibition of histone acetylase activity of human recombinant PCAF expressed in Escherichia coli at 50 uM using biotinylated oligopeptide sequences from histone H3 (1-21) substrate by In-vitro time-resolved fluorescence immunosorbent acetyltransferase assay; method in brief: as §1
Target sequence in this assay (Q92831 whole entry, looked up): as the sequence (Q92831 whole entry) above

[15] = system: HCT-116; test: Growth inhibition of human HCT116 cells at 40 uM by CellTiter-96 Aqueous Non-radioactive cell proliferation assay; format: functional; details: read-out: GI; method in brief: as §4
[16] = system: SK-N-SH; test: Growth inhibition of human SK-N-SH cells at 40 uM by CellTiter-96 Aqueous Non-radioactive cell proliferation assay; format: functional; details: read-out: GI; method in brief: as §3
[17] = target: T1, Histone acetyltransferase KAT2B; test: Inhibition of histone acetylase activity of human recombinant PCAF expressed in Escherichia coli at 200 uM using biotinylated oligopeptide sequences from histone H4 (2-24) substrate by In-vitro time-resolved fluorescence immunosorbent acetyltransferase assay; method in brief: as §2
Target sequence in this assay (Q92831 whole entry, looked up): as the sequence (Q92831 whole entry) above

[18] = target: T1, Histone acetyltransferase KAT2B; test: Inhibition of histone acetylase activity of human recombinant PCAF expressed in Escherichia coli at 300 uM using biotinylated oligopeptide sequences from histone H3 (1-21) substrate by In-vitro time-resolved fluorescence immunosorbent acetyltransferase assay; method in brief: as §1
Target sequence in this assay (Q92831 whole entry, looked up): as the sequence (Q92831 whole entry) above

[19] = system: SK-N-SH; test: Growth inhibition of human SK-N-SH cells at 5 to 25 uM incubated for 6 to 72 hrs by CellTiter-96 Aqueous Non-radioactive cell proliferation assay; format: functional, cell-based
Method in brief: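 Time course in SK-N-SH cells (5000/well, low-glucose DMEM with 10% FBS). Compound at 5, 10 or 25 µM was added 24 h after seeding, and growth was followed up to 72 h of incubation by CellTiter 96 AQueous absorbance, relative to DMSO control.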

[20] = target: T1, Histone acetyltransferase KAT2B; test: Inhibition of histone acetylase activity of human recombinant PCAF expressed in Escherichia coli at 10 uM using biotinylated oligopeptide sequences from histone H3 (1-21) substrate by In-vitro time-resolved fluorescence immunosorbent acetyltransferase assay; method in brief: as §1
[21] = system: HCT-116; test: Growth inhibition of human HCT116 cells at 100 uM by CellTiter-96 Aqueous Non-radioactive cell proliferation assay; format: functional; details: read-out: GI; method in brief: as §4
[22] = system: SK-N-SH; test: Growth inhibition of human SK-N-SH cells at 100 uM by CellTiter-96 Aqueous Non-radioactive cell proliferation assay; format: functional; details: read-out: GI; method in brief: as §3

| SMILES | IC50 [1] | GI50 [4] | inhibition of growth at 25 µM [6] | other results |
| --- | --- | --- | --- | --- |
| Cc1cnc2sn(-c3ccc([N+](=O)[O-])cc3)c(=O)c2c1 | 15.3 µM |  |  | IC50 [2]: 2.72 µM |
| O=c1c2cc([N+](=O)[O-])cnc2sn1-c1ccc([N+](=O)[O-])cc1 | 11.8 µM |  |  | IC50 [2]: 15.8 µM |
| COc1ccc(-n2sc3ncc([N+](=O)[O-])cc3c2=O)cc1 | 3.42 µM |  |  | inhibition [3]: inactive; IC50 [2]: 1.83 µM |
| O=c1c2cc([N+](=O)[O-])cnc2sn1-c1ccc(Br)cc1 | 4.91 µM | 53.5 µM |  | GI50 [5]: 44.2 µM; IC50 [2]: 0.86 µM |
| COc1ccc(-n2sc3ncccc3c2=O)cc1 | 5.71 µM | 19.2 µM | 29% |  |
| O=c1c2cccnc2sn1-c1ccc(F)c(F)c1 | 5.9 µM |  |  |  |
| O=c1c2cccnc2sn1Cc1ccc(F)cc1 | 86.3 µM |  |  |  |
| O=c1c2cccnc2sn1-c1ccc(Cl)c(Cl)c1 | 4.57 µM |  |  | inhibition of growth at 20 µM [7]: 37%; inhibition [8]: 91%; inhibition of growth at 20 µM [9]: 56% |
| O=c1ccsn1-c1ccc(Cl)c([N+](=O)[O-])c1 | 4.8 µM | 23.2 µM |  |  |
| COc1cccc(-n2sc3ncccc3c2=O)c1 | 5.03 µM |  |  |  |
| Cc1cnc2sn(-c3ccc(Br)cc3)c(=O)c2c1 | 2.99 µM | 21.3 µM | < 5% |  |
| O=c1c2ccc([N+](=O)[O-])cc2sn1Cc1ccccc1 | 7.66 µM |  |  | IC50 [2]: 51.3 µM |
| CCCCc1ccc(-n2sc3ncc(-c4ccccc4)cc3c2=O)cc1 |  |  | 33% | inhibition [10]: 49%; inhibition of growth at 25 µM [11]: 55% |
| O=c1c2cccnc2sn1Cc1ccc(Cl)cc1 | 17.5 µM |  | 97% | inhibition of growth at 10 µM [12]: 20% |
| O=c1c2cccnc2sn1-c1ccc([N+](=O)[O-])cc1 | 4.1 µM |  |  | IC50 [2]: 2.99 µM |
| Cc1ccc(-n2sc3ncccc3c2=O)cc1 | 4.63 µM | 6.2 µM | 20% | inhibition [8]: 75% |
| Cc1cc(C)c2c(=O)n(CC(=O)Nc3ccc(F)cc3C)sc2n1 |  | 25.7 µM |  | GI50 [13]: 22.6 µM; inhibition [14]: 48% |
| Cc1cnc2sn(-c3ccc(Oc4ccccc4)cc3)c(=O)c2c1 | 12.9 µM |  | 29% | inhibition of growth at 25 µM [11]: 32% |
| O=C(Cn1sc2cc(F)ccc2c1=O)Nc1nc(-c2ccccc2)cs1 |  |  |  | inhibition of growth at 40 µM [15]: < 5%; inhibition of growth at 40 µM [16]: < 5%; inhibition [14]: 21% |
| O=c1c2ccccc2sn1-c1nc2ccccc2s1 |  |  |  | inhibition [14]: 46% |

| SMILES | IC50 [1] | GI50 [4] | inhibition of growth at 25 µM [6] | other results |
| --- | --- | --- | --- | --- |
| O=c1c2cccnc2[s+]([O-])n1Cc1ccc(Cl)c(Cl)c1 (stereo not given) |  |  |  | inhibition [14]: 11% |
| C=C(C)C(C(=O)OC)n1scc(NCc2ccccc2)c1=O (stereo not given) |  |  |  | inhibition [17]: 20%; inhibition [18]: 48% |
| O=c1c2cccnc2sn1-c1ccc(F)cc1 | 1.64 µM | 10.3 µM | 28% | GI50 [5]: 37.2 µM; IC50 [2]: 0.72 µM; growth inhibition (GI) [19]: Dose-dependent effect |
| O=c1c2cc([N+](=O)[O-])cnc2sn1-c1ccc(Oc2ccccc2)cc1 |  |  | < 10% | inhibition [20]: 48%; inhibition of growth at 25 µM [11]: < 5% |
| CCCCc1ccc(-n2sc3ncccc3c2=O)cc1 | 15.9 µM | 8.93 µM | 21% |  |
| O=c1c2cccnc2sn1-c1ccc(Br)cc1 | 4.43 µM |  |  |  |
| O=C1c2cccnc2S(=O)(=O)N1Cc1ccc(Cl)c(Cl)c1 |  |  |  | inhibition [14]: 6% |
| O=c1c2cccnc2sn1Cc1ccccc1 | 23 µM |  |  |  |
| O=c1c2cccnc2sn1Cc1ccc(Cl)c(Cl)c1 | 6.94 µM | 9.53 µM |  | GI50 [13]: 15.8 µM |
| O=c1c2cccnc2sn1-c1ccccc1 | 7.85 µM |  |  | inhibition [8]: 88% |
| O=c1c2cccnc2sn1-c1ccc(Cl)cc1 | 3.53 µM | 16.1 µM | 23% | inhibition [8]: 87% |
| Oc1nsc2ncccc12 |  |  |  | inhibition [14]: 17% |
| Cc1cc(C)c2c(=O)n(CC(=O)Nc3ccc(Cl)cc3)sc2n1 |  | 22.1 µM |  | GI50 [13]: 35.8 µM; inhibition [14]: 38% |
| COc1cccc(Cn2sc3ncccc3c2=O)c1 | 22.2 µM |  | 42% | inhibition of growth at 10 µM [12]: 26% |
| O=c1c2cccnc2sn1Cc1ccc(C(F)(F)F)cc1 | 130 µM | 0.48 µM | 38% | GI50 [5]: 30.2 µM; IC50 [2]: 25.5 µM |
| O=C1/C(=C/c2ccc3c(c2)OCO3)C(=S)SN1Cc1ccco1 |  |  |  | inhibition [10]: < 5% |
| O=c1c2cccnc2sn1Cc1ccc(F)c(F)c1 | 101 µM |  |  |  |
| Cc1ccc(-n2sc3cc(F)ccc3c2=O)cc1 | 3.69 µM |  |  | inhibition of growth at 100 µM [21]: 49%; inhibition of growth at 100 µM [22]: 35% |
| COc1ccc(-n2sc3ncc(C)cc3c2=O)cc1 | 6.51 µM | 12.2 µM | 40% |  |
| Cc1ccc(Cn2sc3ncccc3c2=O)cc1 | 27.9 µM |  | 79% | inhibition of growth at 10 µM [12]: 31% |
